Measured values as given in ChEMBL document CHEMBL1275365, “Synthetic analogues of the microtubule-stabilizing sponge alkaloid ceratamine A are more active than the natural product” (J Med Chem, 2010).
In brackets after ≈: the same amount, converted by molar mass. Activity calls are given as the source filed them. The calls are words filed in the database; no cut-off is given here.

What was measured:
[1] = tested on: MCF7; assay: Antimitotic activity in human MCF7mp53 cells assessed as induction of mitotic arrest after 20 hrs; assay type: functional, cell-based; details: MCF7, 20 h
How it was run: (§1)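 MCF-7mp53 cells in 96-well plates, treated in triplicate with compound at 1-50 μg/mL for 20 h at 37 °C. Plates spun 50g, 2 min, to keep mitotic cells attached. Cells fixed/permeabilized (3.7% formaldehyde, 0.1% Triton X-100 in TBS), blocked with 1% BSA. Mitotic cells stained with TG-3 antibody plus fluorescent secondary, nuclei with Hoechst 33342. High-content imaging gave percentage of cells in mitosis.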

[2] = tested on: MCF7; assay: Antimitotic activity in human MCF7mp53 cells assessed as cells arrested at mitotic stage at optimal concentration after 20 hrs; assay type: functional; how it was run: as §1
[3] = tested on: MCF7; assay: Antimitotic activity in human MCF7mp53 cells assessed as induction of mitotic arrest at 50 ug/mL after 20 hrs; assay type: functional, cell-based; how it was run: as §1

Row | IC50 [1] [µg/mL] | SMILES | Activity [2] [%] | Activity [3]
1 | > 50 | CNc1nc2ccn(C)c(=O)c(Cc3ccc(OC)cc3)c-2n1 [DESBROMOCERATAMINE A] | 23 | –
2 | 5 (≈ 10.7 µM) | CNc1nc2ccn(C)c(=O)c(Cc3cc(Br)c(OC)c(Br)c3)c-2n1 [CERATAMINE A] | 54 | –
3 | – | CNc1nc2ccn(C)c(=O)c(C(O)c3cc(C)c(OC)c(C)c3)c-2n1 (stereo unspecified) | – | inactive
4 | 3 (≈ 8.51 µM) | COc1c(C)cc(Cc2c3nc(N(C)C)nc-3ccn(C)c2=O)cc1C | 82 | –
5 | – | COc1c(C)cc(/C=C2/C(=O)N(C)C=Cc3nc(N(C)C(=O)C(F)(F)F)n(C)c32)cc1C | – | inactive
6 | 3.5 (≈ 10.3 µM) | CNc1nc2ccn(C)c(=O)c(Cc3cc(C)c(OC)c(C)c3)c-2n1 | 67 | –
7 | – | COc1c(C)cc(Cc2c3nc(N)nc-3ccn(C)c2=O)cc1C | – | inactive
